Assay results collected from several papers.
Lines come from different studies, so protocols differ.
PDPK1: 3-phosphoinositide-dependent protein kinase 1 (PDPK1, Homo sapiens, UniProt O15530)
PRSS1: Serine protease 1 (PRSS1, Homo sapiens, UniProt P07477)

SMILES	target	test	conditions	quantity	value
CNC(=O)c1ccc(-c2cnn3ccc(C(=O)N(C)c4ccc(Cl)c(C(=O)O)c4)cc23)cc1	PDPK1	enzyme activity, inhibitor		IC50	> 30 µM
CCC(C(=O)Nc1cc(NC2CCNC2)ccc1C)n1cc(Br)cc2nc(SCc3ccc(F)cc3)nc1-2 (centres unmarked)	PRSS1	enzyme activity, inhibitor		IC50	> 100 µM
CC[C@H](C)[C@H](NC(=O)[C@H](CO)NC(=O)CNC(=O)[C@@H](NC(=O)[C@@H](NC(=O)[C@@H](NC(=O)CN)[C@@H](C)O)C(C)C)[C@@H](C)O)C(=O)N[C@@H](CC(C)C)C(=O)N[C@H](C(=O)N1CCC[C@H]1C(=O)N[C@H](C(=O)N[C@@H](CC(=O)O)C(=O)N[C@@H](Cc1ccc(O)cc1)C(=O)NCC(=O)N[C@H]1CSSC[C@@H](C(=O)N[C@@H](CO)C(=O)N[C@H](C(=O)N[C@@H](C)C(=O)N[C@@H](CCSC)C(=O)N[C@@H](Cc2ccc(O)cc2)C(=O)NCC(=O)NCC(=O)N[C@H](C(=O)N[C@H](C(=O)N[C@@H](CC(=O)O)C(=O)N2CCC[C@H]2C(=O)N[C@H](C(=O)N[C@@H](CCCNC(=N)N)C(=O)N[C@@H](Cc2ccccc2)C(=O)N2CCC[C@H]2C(=O)N[C@@H](CC(N)=O)C(=O)N[C@@H](C)C(=O)N[C@@H](Cc2c[nH]c3ccccc23)C(=O)N[C@@H](CCCNC(=N)N)C(=O)N[C@@H](CCC(=O)O)C(=O)N[C@@H](CC(C)C)C(=O)O)[C@@H](C)CC)[C@@H](C)CC)C(C)C)C(C)C)NC(=O)[C@H](CC(C)C)NC(=O)[C@H](Cc2ccccc2)NC(=O)[C@@H]2CCCN2C(=O)[C@H](CC(N)=O)NC(=O)[C@H](Cc2ccccc2)NC1=O)[C@@H](C)CC)[C@@H](C)O	Chymotrypsinogen A (Bos taurus, UniProt P00766)	enzyme activity, inhibitor, fluorescence		IC50	> 100 µM
COC(=O)c1cc(N(C)C(=O)c2ccn3ncc(-c4ccc(C(=O)O)cc4)c3c2)ccc1Cl	PDPK1	enzyme activity, inhibitor		IC50	> 30 µM
C=CCc1ccc(OC)cc1	OR8H1 (Homo sapiens, UniProt Q8NGG4)	cAMP, agonist, luciferase		EC50	> 600 µM
O=C(O)C(F)(F)C(F)(F)C(F)(F)C(F)(F)C(F)(F)C(F)(F)C(F)(F)F	Aldo-keto reductase family 1 member C1 (AKR1C1, Homo sapiens, UniProt Q04828)	enzyme activity, inhibitor		IC50	≥ 50 µM
O=C(O)[C@H]1/C(=C/CO)O[C@@H]2CC(=O)N21	Carbapenem-hydrolyzing beta-lactamase KPC (KPC-2, Klebsiella pneumoniae, UniProt Q9F663)	enzyme activity, inhibitor, absorbance	pH 7, with preincubation	IC50	249 µM
CCC(C(=O)Nc1cc(NC2CCOCC2)ccc1C)n1cc(Br)cc2nc(SCc3ccc(F)cc3)nc1-2 (centres unmarked)	PRSS1	enzyme activity, inhibitor		IC50	> 100 µM
